Drawing on ChEMBL document CHEMBL2346655, “Synthesis and in vitro biological evaluation of 2,6,9-trisubstituted purines targeting multiple cyclin-dependent kinases” (Eur J Med Chem, 2013), this text covers IC50 for 22 molecules.

One experiment has as its target CDK9/cyclin T1 (Homo sapiens, UniProt P50750). Briefly: Inhibition of CDK9/CyclinT1 (unknown origin) using (YSPTSPS)2KK as substrate. It is filed as protein-complex assay. The procedure, abridged:
(§1)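 Buffer was 60 mM HEPES-NaOH pH 7.5, 3 mM MgCl2, 3 mM MnCl2, vanadate, DTT and PEG. Reactions were stopped with H3PO4 and spotted on P-81 paper, which was then washed. Radioactivity was imaged; IC50 taken from dose–response curves.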

In a further experiment the test system is HOS. Nature of the experiment: Cytotoxicity against human HOS cells assessed as reduction in number of viable cells after 72 hrs by fluorescence assay. It is filed as functional, cell-based. The procedure, abridged: (§2)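 Three-fold compound dilutions tested in triplicate on cultured cells for 72 h. Viable cells detected by adding Calcein AM and reading fluorescence at 485/538 nm (ex/em).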

A further experiment concerns G-361. Briefly: Cytotoxicity against human G361 cells assessed as reduction in number of viable cells after 72 hrs by fluorescence assay. The format is functional, cell-based. The settings on record: G-361, 72 h. A digest of the protocol:
as §2

A further experiment has as its system HCT-116. Nature of the experiment: Cytotoxicity against human HCT116 cells assessed as reduction in number of viable cells after 72 hrs by fluorescence assay. The format is functional, cell-based. The settings on record: HCT-116, 72 h. The procedure, abridged: as §2
The test system of a further experiment is CCRF-CEM. Briefly: Cytotoxicity against human CEM cells assessed as reduction in number of viable cells after 72 hrs by fluorescence assay. The format is functional, cell-based. A digest of the protocol:
as §2

For another experiment, the system named is MCF7. Nature of the experiment: Cytotoxicity against human MCF7 cells assessed as reduction in number of viable cells after 72 hrs by fluorescence assay. The format is functional, cell-based. The settings on record: MCF7, 72 h. The procedure, abridged: as §2
A further experiment deals with K562. Briefly: Cytotoxicity against human K562 cells assessed as reduction in number of viable cells after 72 hrs by fluorescence assay. It is filed as functional, cell-based. Particulars: K562, 72 h. The procedure, abridged:
as §2

The target of experiment [1] is Cyclin-dependent kinase 2/cyclin E1 (Homo sapiens, UniProt P24941). Briefly: Inhibition of CDK2/Cyclin E (unknown origin) expressed in Sf9 cells using histone H1 as substrate.
Experiment [2] deals with Cyclin-dependent kinase 5/CDK5 activator 1 (Homo sapiens, UniProt Q00535). Nature of the experiment: Inhibition of CDK5/P35 (unknown origin) using histone H1 as substrate. It is filed as protein-complex assay.
Chain of Cyclin-dependent kinase 5/CDK5 activator 1 (Q00535 whole entry): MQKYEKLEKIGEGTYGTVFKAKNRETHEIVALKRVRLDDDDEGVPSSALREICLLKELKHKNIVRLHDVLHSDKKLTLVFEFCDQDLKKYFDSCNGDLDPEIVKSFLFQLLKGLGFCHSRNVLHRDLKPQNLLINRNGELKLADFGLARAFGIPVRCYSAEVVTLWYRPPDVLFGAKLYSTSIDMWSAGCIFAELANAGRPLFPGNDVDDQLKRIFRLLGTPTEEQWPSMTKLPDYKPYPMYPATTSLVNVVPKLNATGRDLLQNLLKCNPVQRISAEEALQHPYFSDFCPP
Chain of Cyclin-dependent kinase 5/CDK5 activator 1 (Q15078 whole entry, further chain): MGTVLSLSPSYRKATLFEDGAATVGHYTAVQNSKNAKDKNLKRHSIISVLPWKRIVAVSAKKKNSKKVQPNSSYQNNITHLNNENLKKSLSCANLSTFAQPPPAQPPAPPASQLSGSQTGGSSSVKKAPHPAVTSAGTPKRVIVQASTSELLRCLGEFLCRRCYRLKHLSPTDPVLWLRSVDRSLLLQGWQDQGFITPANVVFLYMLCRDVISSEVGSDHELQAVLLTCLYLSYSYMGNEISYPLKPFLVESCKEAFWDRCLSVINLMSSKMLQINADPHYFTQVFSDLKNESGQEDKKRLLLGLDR
Experiment [3] concerns the target Cyclin-dependent kinase 7/ cyclin H (Homo sapiens, UniProt P50613). Briefly: Inhibition of CDK7/CyclinH/MAT1 (unknown origin) using (YSPTSPS)2KK as substrate. It is filed as protein-complex assay. The procedure, abridged:
as §1

Chain of Cyclin-dependent kinase 7/ cyclin H (P51946 whole entry): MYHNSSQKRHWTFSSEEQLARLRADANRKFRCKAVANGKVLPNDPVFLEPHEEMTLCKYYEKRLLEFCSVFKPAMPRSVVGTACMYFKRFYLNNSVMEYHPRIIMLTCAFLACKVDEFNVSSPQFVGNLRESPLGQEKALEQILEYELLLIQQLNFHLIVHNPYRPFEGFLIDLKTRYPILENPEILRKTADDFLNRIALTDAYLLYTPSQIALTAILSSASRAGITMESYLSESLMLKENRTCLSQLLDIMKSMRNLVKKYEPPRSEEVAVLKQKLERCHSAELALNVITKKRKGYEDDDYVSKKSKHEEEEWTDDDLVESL
Chain of Cyclin-dependent kinase 7/ cyclin H (P50613 whole entry): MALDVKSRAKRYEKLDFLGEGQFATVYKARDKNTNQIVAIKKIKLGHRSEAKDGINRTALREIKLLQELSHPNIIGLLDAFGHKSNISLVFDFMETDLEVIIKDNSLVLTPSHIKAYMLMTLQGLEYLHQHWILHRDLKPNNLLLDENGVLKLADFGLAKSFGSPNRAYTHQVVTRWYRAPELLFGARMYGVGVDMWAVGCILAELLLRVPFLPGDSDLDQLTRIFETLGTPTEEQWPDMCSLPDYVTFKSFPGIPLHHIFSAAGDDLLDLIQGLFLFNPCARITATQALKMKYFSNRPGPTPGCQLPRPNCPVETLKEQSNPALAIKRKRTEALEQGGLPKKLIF
Chain of CDK9/cyclin T1 (O60563 whole entry): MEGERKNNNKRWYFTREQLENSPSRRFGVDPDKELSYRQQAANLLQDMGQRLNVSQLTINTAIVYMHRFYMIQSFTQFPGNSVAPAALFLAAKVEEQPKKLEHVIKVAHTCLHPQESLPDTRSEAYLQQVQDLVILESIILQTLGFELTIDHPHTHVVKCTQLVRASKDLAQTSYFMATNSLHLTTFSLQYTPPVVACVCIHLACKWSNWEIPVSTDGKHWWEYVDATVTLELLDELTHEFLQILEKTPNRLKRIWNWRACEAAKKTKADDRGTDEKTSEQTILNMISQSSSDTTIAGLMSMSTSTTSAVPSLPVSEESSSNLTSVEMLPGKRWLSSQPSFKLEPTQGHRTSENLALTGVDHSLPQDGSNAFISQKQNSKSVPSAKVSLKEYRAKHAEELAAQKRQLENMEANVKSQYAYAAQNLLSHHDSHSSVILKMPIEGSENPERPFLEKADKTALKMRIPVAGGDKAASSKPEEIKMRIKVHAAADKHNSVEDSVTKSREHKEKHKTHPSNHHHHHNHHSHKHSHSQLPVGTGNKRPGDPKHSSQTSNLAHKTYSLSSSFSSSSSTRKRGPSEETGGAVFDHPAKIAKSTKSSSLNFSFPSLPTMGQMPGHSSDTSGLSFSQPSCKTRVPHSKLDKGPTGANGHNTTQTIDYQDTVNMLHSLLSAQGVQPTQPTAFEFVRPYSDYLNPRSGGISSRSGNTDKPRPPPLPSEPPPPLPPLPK
Chain of CDK9/cyclin T1 (P50750 whole entry): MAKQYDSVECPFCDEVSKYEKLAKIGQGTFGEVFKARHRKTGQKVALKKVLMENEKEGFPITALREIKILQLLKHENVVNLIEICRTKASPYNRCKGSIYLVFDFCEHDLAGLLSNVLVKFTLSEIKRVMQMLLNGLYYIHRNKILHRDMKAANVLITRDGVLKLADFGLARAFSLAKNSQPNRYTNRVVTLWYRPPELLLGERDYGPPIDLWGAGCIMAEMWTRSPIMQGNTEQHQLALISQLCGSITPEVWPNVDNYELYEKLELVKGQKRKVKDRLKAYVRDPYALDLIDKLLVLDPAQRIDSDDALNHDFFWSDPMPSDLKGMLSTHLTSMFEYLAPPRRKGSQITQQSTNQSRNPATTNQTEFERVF

As a reminder, the IC50 is the midpoint of a concentration-inhibition curve. `CC[C@H](CO)Nc1nc(NCc2ccccc2O)c2ncn(C(C)C)c2n1` [OLOMOUCINE II]: the half-inhibitory concentration (IC50) at CDK9/cyclin T1 was 0.815 µM; in the experiment with HOS it was 10.6 µM; in the experiment with G-361, 9.2 µM; in the experiment with HCT-116, 4.1 µM; with CCRF-CEM it was 7.4 µM; with MCF7, 9.1 µM. In the experiment with K562, the IC50 was 23 µM.

As for `CC(C)n1cnc2c(NCc3cc(Cl)ccc3O)nc(NC3CCC(N)CC3)nc21` (centres undefined), the IC50 is 0.039 µM on CDK9/cyclin T1; 2.2 µM in the experiment on HOS; 2.4 µM with G-361; 0.025 µM in experiment [1]; 0.125 µM in [2]; 2.4 µM in the experiment on HCT-116. Further, the IC50 in experiment [3] amounted to 0.16 µM; with CCRF-CEM, 3.3 µM; in the experiment on MCF7 it was 1.8 µM; with K562, 2.4 µM.

Take `CC(C)n1cnc2c(NCc3cc(Cl)ccc3O)nc(NCC(C)(C)O)nc21`: the 50% inhibitory concentration (IC50) in the experiment with HOS is 4.4 µM; with G-361, 4.3 µM; in experiment [1], 0.019 µM; in experiment [2], 0.069 µM; with HCT-116, 4 µM; in [3], 0.435 µM. Also, the IC50 with CCRF-CEM was 3.9 µM; in the experiment on MCF7, 2.7 µM; in the experiment on K562, 5.1 µM.

For `CC(C)n1cnc2c(NCc3ccccc3N)nc(NCCC(C)(C)O)nc21`, the IC50 on CDK9/cyclin T1 is above 5 µM; in the experiment on HOS, 100 µM; in the experiment with G-361 it was 100 µM; in experiment [1], 0.79 µM; in experiment [2] it was above 5 µM; in the experiment on HCT-116, 100 µM. Further, the IC50 in the experiment with CCRF-CEM, in the experiment with MCF7 and with K562 was 100 µM each time.

Take `COc1cccc(CNc2nc(N3CCNCC3)nc3c2ncn3C(C)C)c1O`: the IC50 worked out at 30.6 µM in the experiment on HOS; 18.9 µM in the experiment on G-361; 0.63 µM in [1]; 22.5 µM in the experiment with HCT-116; 27.5 µM in the experiment on CCRF-CEM; 8.3 µM with MCF7. Also, the IC50 with K562 was found to be 14.2 µM.

For the molecule `CC(C)n1cnc2c(NCc3cc(Cl)ccc3O)nc(N[C@@H](C)C(C)(C)O)nc21`, the IC50 in the experiment with HOS is 1.8 µM; with G-361 it was 1.2 µM; in [1], 0.0243 µM; with HCT-116, 1.8 µM; in the experiment on CCRF-CEM, 2.5 µM; in the experiment on MCF7, 1.4 µM. Further, in the experiment on K562, the half-maximal inhibitory concentration (IC50) amounted to 2 µM.

Turning to `CC[C@H](CO)Nc1nc(NCc2cc(F)ccc2O)c2ncn(C(C)C)c2n1`, the IC50 at CDK9/cyclin T1 stood at 0.106 µM; in the experiment with HOS, 4.5 µM; in the experiment with G-361 it was 6.5 µM; in experiment [1], 0.019 µM; in [2] it was 0.24 µM; with HCT-116, 4.8 µM. Also, the IC50 in the experiment on CCRF-CEM is 3.9 µM; with MCF7, 3.6 µM; in the experiment on K562, 4.1 µM.

On to `CC[C@H](CO)Nc1nc(NCc2ccccc2)c2ncn(C(C)C)c2n1` [SELICICLIB], for which the IC50 in the experiment with HOS is 24.3 µM; in the experiment on G-361 it was 22.4 µM; with HCT-116, 14.4 µM; in the experiment on CCRF-CEM, 16.3 µM; in the experiment on MCF7, 12.3 µM; in the experiment on K562 it was 45.5 µM.

Turning to `CC(C)n1cnc2c(NCc3ccc(O)cc3)nc(N3CCNCC3)nc21`, the IC50 with HOS amounted to 6.5 µM; in the experiment with G-361, 12.4 µM; in [1], 0.34 µM; in the experiment on HCT-116 it was 9.3 µM; in the experiment with CCRF-CEM it was 13.4 µM; with MCF7 it was 4.1 µM. Also, the concentration for half-maximal inhibition (IC50) in the experiment with K562 is 9.3 µM.

Consider `CC(C)[C@H](Nc1nc(NCc2ccccc2N)c2ncn(C(C)C)c2n1)C(C)(C)O`, for which the IC50 worked out at 0.845 µM on CDK9/cyclin T1; 42.7 µM in the experiment on HOS; 18.7 µM with G-361; 0.07 µM in [1]; 0.675 µM in experiment [2]; 11.8 µM with HCT-116. The IC50 in experiment [3] worked out at 0.29 µM; in the experiment on CCRF-CEM, 13.1 µM; with MCF7, 12.8 µM; in the experiment on K562 it was 39.8 µM.

On to `CC[C@@H](CO)Nc1nc(NCc2cccc(OC)c2O)c2ncn(C(C)C)c2n1`, for which the concentration for half-maximal inhibition (IC50) with HOS was 5.9 µM; in the experiment with G-361, 7.8 µM; in [1] it was 0.059 µM; in the experiment on HCT-116, 8.7 µM; in the experiment with CCRF-CEM, 10.7 µM; in the experiment with MCF7 it was 5.3 µM. Moreover, in the experiment with K562, the half-maximal inhibitory concentration (IC50) turned out to be 15.4 µM.

On to `COc1ccc(CNc2nc(N3CCN(C)CC3)nc3c2ncn3C(C)C)cc1`, for which the IC50 in the experiment on HOS was 11.2 µM; with G-361, 13.9 µM; in experiment [1], 0.89 µM; in the experiment with HCT-116 it was 13.4 µM; in the experiment with CCRF-CEM, 13.1 µM; in the experiment with MCF7, 12 µM. Besides, in the experiment on K562, the half-inhibitory concentration (IC50) is 11.9 µM.

For `CC[C@H](CO)Nc1nc(NCc2cccc(OC)c2O)c2ncn(C(C)C)c2n1`, the 50% inhibitory concentration (IC50) is 14.8 µM in the experiment with HOS; 22 µM in the experiment on G-361; 0.06 µM in experiment [1]; 12.3 µM in the experiment on HCT-116; 16.6 µM with CCRF-CEM; 12.6 µM in the experiment with MCF7. Further, in the experiment with K562, the IC50 was 54.8 µM.

Turning to `CC(C)CNc1nc(NCc2ccccc2O)c2ncn(C(C)C)c2n1`, the IC50 against CDK9/cyclin T1 is 3.13 µM; in the experiment on HOS, 23.9 µM; with G-361, 15.7 µM; in [1] it was 0.22 µM; in experiment [2], 2.36 µM; with HCT-116 it was 22.2 µM. Also, the IC50 stood at 13.6 µM in the experiment on CCRF-CEM, 14.1 µM with MCF7 and 10.8 µM in the experiment with K562.

For `CC(C)n1cnc2c(NCc3ccccc3O)nc(NCCC(C)(C)O)nc21`, the concentration for half-maximal inhibition (IC50) is above 5 µM against CDK9/cyclin T1; 45.5 µM in the experiment on HOS; 52.2 µM with G-361; 0.26 µM in [1]; 4.49 µM in experiment [2]; 64.1 µM with HCT-116. For the same molecule, the IC50 in the experiment on CCRF-CEM was determined as 34.6 µM; with MCF7, 65.9 µM; in the experiment with K562, 47.3 µM.

With `CC[C@H](CO)Nc1nc(NCc2cc(Cl)ccc2O)c2ncn(C(C)C)c2n1`, the IC50 came out at 0.285 µM against CDK9/cyclin T1; 5 µM with HOS; 4.3 µM in the experiment on G-361; 0.0094 µM in experiment [1]; 0.15 µM in experiment [2]; 5.4 µM with HCT-116. Also, the 50% inhibitory concentration (IC50) with CCRF-CEM was determined as 3.7 µM; in the experiment with MCF7 it was 4.6 µM; in the experiment with K562 it was 3.2 µM.

Take `COc1ccc(CNc2nc(N3CCNCC3)nc3c2ncn3C(C)C)cc1`: the IC50 with HOS stood at 5.1 µM; in the experiment with G-361, 10.1 µM; in [1] it was 0.89 µM; in the experiment on HCT-116, 11.5 µM; with CCRF-CEM, 10.8 µM; with MCF7, 3.53 µM. For the same molecule, the IC50 with K562 turned out to be 5.3 µM.

As for `CC(C)n1cnc2c(NCc3ccccc3N)nc(NCC(C)(C)O)nc21`, the IC50 against CDK9/cyclin T1 was determined as 1.24 µM; with HOS it was 16.9 µM; in the experiment with G-361, 12.6 µM; in experiment [1], 0.02 µM; in experiment [2] it was 0.74 µM; with HCT-116, 12.9 µM. The half-inhibitory concentration (IC50) in experiment [3] amounted to 1.2 µM; in the experiment with CCRF-CEM, 12.6 µM; with MCF7, 13.5 µM; in the experiment with K562, 34 µM.

Consider `CC(C)n1cnc2c(NCc3cc(Cl)ccc3O)nc(NC3CCC(O)CC3)nc21` (centres undefined), for which the IC50 at CDK9/cyclin T1 is 0.91 µM; with HOS it was 6.4 µM; in the experiment on G-361, 8.2 µM; in [1], 0.061 µM; in experiment [2] it was 0.55 µM; in the experiment with HCT-116, 13.2 µM. Moreover, the IC50 was 0.54 µM in [3], 3.2 µM in the experiment with CCRF-CEM, 2.6 µM in the experiment with MCF7 and 2.4 µM in the experiment on K562.

Take `CC[C@H](CO)Nc1nc(NCc2cccc(OC)c2OC)c2ncn(C(C)C)c2n1`: the half-maximal inhibitory concentration (IC50) was 67.5 µM in the experiment on HOS; 46.6 µM with G-361; 0.031 µM in experiment [1]; 29.5 µM with HCT-116; 38 µM in the experiment with CCRF-CEM; 21 µM with MCF7. For the same molecule, the concentration for half-maximal inhibition (IC50) in the experiment with K562 was 40.1 µM.

Regarding `CC[C@H](CO)Nc1nc(NCc2ccc(N)cc2)c2ncn(C(C)C)c2n1`, the IC50 in the experiment with HOS was 29.4 µM; in the experiment with G-361, 26 µM; in the experiment with HCT-116, 23.8 µM; in the experiment on CCRF-CEM it was 22.6 µM; in the experiment on MCF7 it was 18.1 µM; in the experiment with K562, 71.5 µM.

`CC[C@@H](Nc1nc(NCc2cc(F)ccc2O)c2ncn(C(C)C)c2n1)C(C)O` (mixture of isomers): the IC50 against CDK9/cyclin T1 is 0.1 µM; in the experiment on HOS, 2.4 µM; with G-361, 1.9 µM; in experiment [1], 0.0118 µM; in [2], 0.067 µM; in the experiment on HCT-116, 1.8 µM. Further, the concentration for half-maximal inhibition (IC50) was found to be 0.18 µM in experiment [3], 1.6 µM in the experiment with CCRF-CEM, 1.8 µM in the experiment with MCF7 and 2.9 µM in the experiment on K562.
